Source: ChEMBL document CHEMBL4385646, “Structural development of 1H-pyrazolo-[3,4-b]pyridine-4-carboxylic acid derivatives as human peroxisome proliferator-activated receptor alpha (PPARα)-selective agonists” (Bioorg Med Chem Lett, 2019)
Calls of active or inactive are those of the source. The calls are words filed in the database; no cut-off is given here.

How the values were obtained:
[1] = Selectivity ratio of EC50 for rat GAL4-fused PPARalpha expressed in human HepG2 cells to EC50 for human GAL4-fused PPARalpha LBD expressed in human HepG2 cells; assay type: cell-based
[2] = system: Rattus norvegicus; test: […] activity in fructose-challenged Sprague-Dawley rat assessed as increase in liver ACADM mRNA expression at 10 mg/kg, po administered once daily via gavage for 2 weeks measured after 5 hrs fasting by SYBR green dye-based RT-PCR analysis; assay type: functional, organism-based
Summary of the method: (§1)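 Male rats were given 25% fructose in drinking water for 3 weeks. They then received 10 mg/kg/day orally in 0.5% methylcellulose (vehicle control) for 2 more weeks while fructose continued. Liver mRNA was measured by real-time RT-PCR, normalized to β2-microglobulin and set as 1 in the vehicle group. Values are means ± S.D.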

[3] = molecular target: Peroxisome proliferator-activated receptor alpha (Homo sapiens) (UniProt Q07869); test: Displacement of fluormone pan-PPAR green from GST-tagged human PPARalpha ligand binding domain after 3 hrs by TR-FRET assay
[4] = system: Rattus norvegicus; test: […] activity in fructose-challenged Sprague-Dawley rat assessed as increase in liver CPT1A mRNA expression at 10 mg/kg, po administered once daily via gavage for 2 weeks measured after 5 hrs fasting by SYBR green dye-based RT-PCR analysis; assay type: functional, organism-based; summary of the method: as §1
[5] = molecular target: T1, Peroxisome proliferator-activated receptor delta (Homo sapiens) (UniProt Q03181); test: Transactivation of human GAL4-fused PPARdelta expressed in human HepG2 cells after 24 hrs by dual renilla-luciferase reporter gene assay; assay type: cell-based
T1 sequence (whole entry): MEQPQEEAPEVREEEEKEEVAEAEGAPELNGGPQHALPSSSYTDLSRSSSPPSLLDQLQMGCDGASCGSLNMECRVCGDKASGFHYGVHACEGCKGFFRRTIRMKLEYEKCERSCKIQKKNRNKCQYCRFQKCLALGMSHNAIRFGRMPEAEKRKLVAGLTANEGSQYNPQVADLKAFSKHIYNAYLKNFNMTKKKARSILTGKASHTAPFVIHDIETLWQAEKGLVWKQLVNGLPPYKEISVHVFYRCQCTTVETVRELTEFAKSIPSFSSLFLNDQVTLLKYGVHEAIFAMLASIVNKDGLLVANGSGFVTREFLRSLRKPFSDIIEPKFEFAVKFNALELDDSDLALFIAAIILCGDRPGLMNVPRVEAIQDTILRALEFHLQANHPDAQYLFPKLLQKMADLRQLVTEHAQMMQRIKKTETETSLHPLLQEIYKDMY
Summary of the method: (§2)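 HepG2 cells carried GAL4-fused human PPARγ or PPARδ, or mouse or rat PPARα, plus the 4xUAS-tk-luc reporter. Cells treated across a concentration range for 24 h. Luciferase normalized to Renilla activity and expressed as fold induction over vehicle, set as 1.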

[6] = molecular target: T2, Peroxisome proliferator-activated receptor alpha (Homo sapiens) (UniProt Q07869); test: Transactivation of human GAL4-fused PPARalpha LBD expressed in human HepG2 cells at 1 uM after 24 hrs by dual renilla-luciferase reporter gene assay relative to fenofibrate; assay type: cell-based
T2 sequence (whole entry): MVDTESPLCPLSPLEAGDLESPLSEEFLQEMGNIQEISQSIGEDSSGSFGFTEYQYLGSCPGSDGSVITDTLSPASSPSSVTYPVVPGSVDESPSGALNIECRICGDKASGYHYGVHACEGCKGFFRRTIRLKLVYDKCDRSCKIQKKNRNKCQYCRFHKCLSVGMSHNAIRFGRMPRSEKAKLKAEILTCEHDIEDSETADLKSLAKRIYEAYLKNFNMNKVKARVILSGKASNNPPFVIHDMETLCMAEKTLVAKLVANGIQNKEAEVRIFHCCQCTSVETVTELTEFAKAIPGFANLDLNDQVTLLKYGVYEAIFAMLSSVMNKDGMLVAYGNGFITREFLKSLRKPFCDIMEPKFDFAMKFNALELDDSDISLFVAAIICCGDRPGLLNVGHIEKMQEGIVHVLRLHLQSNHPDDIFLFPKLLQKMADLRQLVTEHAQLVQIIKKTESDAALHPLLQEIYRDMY
Summary of the method: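 HepG2 cells cotransfected with 4xUAS-tk-luc and pBIND-hPPARα. Cells treated 24 h with compound at 1 μM final; fenofibrate 10 μM served as reference and 0.1% DMSO as vehicle. Read-out by reporter gene luciferase assay.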

[7] = system: Rattus norvegicus; test: […] activity in fructose-challenged Sprague-Dawley rat assessed as reduction in serum triglyceride level at 10 mg/kg, po administered once daily via gavage for 2 weeks measured after 5 hrs fasting; assay type: functional, organism-based
Summary of the method: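 Male rats had 25% fructose in drinking water for 3 weeks, then oral dosing at 10 mg/kg/day for 2 weeks with fructose continued. The vehicle group got 0.5% methylcellulose. Serum triglyceride was measured after the 2-week treatment.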

[8] = molecular target: T3, Peroxisome proliferator-activated receptor gamma (Homo sapiens) (UniProt P37231); test: Transactivation of human GAL4-fused PPARgamma expressed in human HepG2 cells at 30 uM after 24 hrs by renilla luciferase reporter gene assay; assay type: cell-based; summary of the method: as §2
T3 sequence (whole entry): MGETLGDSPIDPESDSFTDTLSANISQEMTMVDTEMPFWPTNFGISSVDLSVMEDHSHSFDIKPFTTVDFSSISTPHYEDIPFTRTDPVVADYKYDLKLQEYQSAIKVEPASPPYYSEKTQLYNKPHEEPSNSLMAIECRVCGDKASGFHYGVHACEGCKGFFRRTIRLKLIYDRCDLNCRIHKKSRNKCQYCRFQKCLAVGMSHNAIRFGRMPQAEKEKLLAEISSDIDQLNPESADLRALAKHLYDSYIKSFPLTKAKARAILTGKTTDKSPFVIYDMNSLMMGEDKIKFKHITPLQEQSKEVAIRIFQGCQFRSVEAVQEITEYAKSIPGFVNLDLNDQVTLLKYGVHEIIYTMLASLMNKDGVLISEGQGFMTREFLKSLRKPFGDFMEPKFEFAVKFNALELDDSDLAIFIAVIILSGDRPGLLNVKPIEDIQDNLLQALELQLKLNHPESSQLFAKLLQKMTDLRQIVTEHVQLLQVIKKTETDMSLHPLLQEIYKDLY

[9] = system: Rattus norvegicus; test: […] activity in fructose-challenged Sprague-Dawley rat assessed as increase in liver ACOX1 mRNA expression at 10 mg/kg, po administered once daily via gavage for 2 weeks measured after 5 hrs fasting by SYBR green dye-based RT-PCR analysis; assay type: functional, organism-based; summary of the method: as §1
[10] = Selectivity ratio of EC50 for mouse GAL4-fused PPARalpha expressed in human HepG2 cells to EC50 for human GAL4-fused PPARalpha LBD expressed in human HepG2 cells; assay type: cell-based
[11] = molecular target: T2, Peroxisome proliferator-activated receptor alpha (Homo sapiens); test: Transactivation of human PPARalpha in human FLC4 cells assessed as upregulation of PDK4 mRNA expression after 48 hrs by SYBR green dye-based RT-PCR analysis; assay type: cell-based
Summary of the method: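 FLC4 cells treated for 48 h with various concentrations. PDK4 mRNA measured by real-time RT-PCR, normalized to β2-microglobulin and set as 1 in vehicle. Values are means ± S.D.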

[12] = molecular target: T2, Peroxisome proliferator-activated receptor alpha (Homo sapiens); test: Transactivation of human PPARalpha LBD expressed in human HepG2 cells at 10 uM after 24 hrs in presence of PPARalpha antagonist by dual renilla-luciferase reporter gene assay; assay type: cell-based
Summary of the method: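 Transfected HepG2 cells (4xUAS-tk-luc plus pBIND-hPPARα) were pretreated 1 h with graded GW6471 before agonist was added at 10 μM final. Reporter luciferase was read after treatment. Percent inhibition was calculated relative to activity without GW6471, taken as 100%.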

[13] = system: Rattus norvegicus; test: […] activity in fructose-challenged Sprague-Dawley rat assessed as increase in liver SLC25A20 mRNA expression at 10 mg/kg, po administered once daily via gavage for 2 weeks measured after 5 hrs fasting by SYBR green dye-based RT-PCR analysis; assay type: functional, organism-based; summary of the method: as §1

inhibition [3]: Dose-dependent effect | Activity [5]: inactive | activation relative to fenofibrate [6]: 187 | Activity [8]: Active | Activity [11]: Dose-dependent effect | Activity [12]: inactive
Compound: Cc1cc(C(=O)O)c2c(C(C)C)nn(-c3ccc(Cl)cc3)c2n1
Ratio EC50 [1]: 20 | Activity [2]: Active | Activity [4]: Active | Activity [7]: Active | Activity [9]: Active | Ratio EC50 [10]: 20 | Activity [13]: Active
